Bioassay records (PubChem BioAssay)
SIRT5 block: inhibitors of human sirtuin-5 desuccinylase | Q9NXA8 | Purified SirT5, succinyl-peptide AMC, trypsin-coupled fluorescence | inhibition, % at 15 µM | 1.1% of 330,000 active; in the data active = inhibition above about 15%
Target sequence (Q9NXA8 whole entry, looked up): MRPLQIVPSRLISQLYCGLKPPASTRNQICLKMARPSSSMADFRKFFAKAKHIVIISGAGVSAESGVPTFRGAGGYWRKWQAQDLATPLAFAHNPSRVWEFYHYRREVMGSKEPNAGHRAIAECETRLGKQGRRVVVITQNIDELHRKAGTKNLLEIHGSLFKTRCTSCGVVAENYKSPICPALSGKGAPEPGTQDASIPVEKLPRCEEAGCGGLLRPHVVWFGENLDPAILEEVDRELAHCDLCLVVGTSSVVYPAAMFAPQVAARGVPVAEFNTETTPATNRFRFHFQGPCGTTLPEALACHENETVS
miR122 inh: miR-122 inhibition in Huh7 cells | Huh7 miR-122 Renilla luciferase sensor, 48 h; neutral wells = 0, positive control = 100 | activation (reporter increase), % at 12.5 µM | 0.3% of 340,000 active | AID 602342;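 active = mean replicate activation score at least 90 and every replicate individually at or above 90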;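 also: higher luciferase means less miR-122 activity so hits act as miR-122 inhibitors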
FGF22 binding: FGF22 (human) thermal shift binding; activity (Tm shift, normalised), % at 9.99 µM; AID 651658; recombinant FGF22 thermal shift, SYPRO orange fluorescence; percent of sucrose octasulfate shift, DMSO zero; 1.5% of 340,000 active; Q9HCT0;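 active = mean Tm shift, scaled 0 neutral to 100 positive control, at about 1.3% or above, every replicate too, limit read from the data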
Target sequence (Q9HCT0 whole entry, looked up): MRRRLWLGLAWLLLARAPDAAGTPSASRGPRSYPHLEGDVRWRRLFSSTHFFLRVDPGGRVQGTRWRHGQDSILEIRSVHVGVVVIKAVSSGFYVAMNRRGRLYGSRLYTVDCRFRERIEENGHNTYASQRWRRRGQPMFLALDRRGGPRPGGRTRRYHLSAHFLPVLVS
S100A4 inh HTS: blocks human S100A4 binding to myosin IIA peptide; P26447; S100A4/TAMRA-MyoIIA peptide fluorescence polarization; inhibition, % at 10.7 µM; 0.14% of 360,000 active;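 active = mean inhibition of at least 70% across replicates, with every replicate also reaching that level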
Target sequence (P26447 whole entry, looked up): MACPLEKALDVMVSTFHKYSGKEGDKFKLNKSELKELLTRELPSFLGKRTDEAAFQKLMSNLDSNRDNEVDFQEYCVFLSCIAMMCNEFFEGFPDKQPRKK
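assay system = human S100A4 monomer with TAMRA-labelled myosin IIA peptide | also added = labelled myosin peptide probe, 5 nM | incubation = 5 min between mix addition and reading | control set = DMSO and TFP controls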
E-sel inducer: induces E-selectin expression in human endothelial cells; P16581; HUVEC E-selectin immunofluorescence imaging; normalized: neutral wells 0, TNF-alpha wells 100; activation, % at 7.58 µM; 0.37% of 260,000 active;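 active = mean E-selectin-positive cell signal at least 10% of the positive control, reached in at least 60% of replicates, without over 20% cell loss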
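Assay system: HUVEC, human umbilical vein endothelial cells / Amount: 3,000 HUVEC/well / Controls: TNF-alpha positive control, DMSO neutral control / Compound dosing: single concentration / Medium: EGM-2 over gelatin coat / Evaluation: percent E-selectin-positive cells / Signal: immunofluorescence imaging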
Large screens that a line does not name were inactive; [ ] = another dose, or the depositor's remark. Sampled rows, rich in hits. Any-hit rate of the full collection: about 2.5%.

CSc1ccc(S(=O)(=O)NC2CCCCCC2)cc1	miR122 inh 103 (no result: SIRT5 block, FGF22 binding, S100A4 inh HTS, E-sel inducer)
COc1ccc(S(=O)(=O)Nc2ccc(-c3ccc4nnc(C)n4n3)cc2)c(OC)c1	miR122 inh 92
CCOc1cccc(CN2CCCC(N3CCN(c4cccc(Cl)c4)CC3)C2)c1O (centres undefined)	SIRT5 block 69 (no result: E-sel inducer)
O=[N+]([O-])c1cc(Cl)c2cccnc2c1O	SIRT5 block 16.6 (no result: FGF22 binding)
Cc1ccc(C(=O)NCC(=O)OCC(=O)c2ccc3c(c2)NC(=O)CO3)cc1	none (no result: FGF22 binding)
CC(=O)OC1(C(C)=O)CCC2C3CC4OC45CC(O)CCC5(C)C3CCC21C (centres undefined)	none
C[C@@H]1CN([C@H](C)CO)C(=O)Cc2cc(NC(=O)NC3CCCCC3)ccc2O[C@H]1CN(C)Cc1ccc2c(c1)OCO2	none (no result: E-sel inducer)
Cc1cc(NCc2ccccn2)n2nc(C)c(-c3ccc(Cl)cc3)c2n1	E-sel inducer 47 (no result: SIRT5 block)
COc1ccc(NC(=O)Nc2ccc3c(c2)C(=O)N([C@H](C)CO)C[C@@H](C)[C@@H](CN(C)S(=O)(=O)c2ccc(F)cc2)O3)cc1	E-sel inducer 40 (no result: SIRT5 block, S100A4 inh HTS)
CNC[C@@H]1Oc2c(NC(=O)Nc3ccc(F)cc3)cccc2C(=O)N([C@H](C)CO)C[C@H]1C	E-sel inducer 131
O=C(CCN1C(=O)c2cccc3cccc(c23)C1=O)NCc1ccco1	FGF22 binding 44 (no result: miR122 inh, E-sel inducer)
CO[C@@H]1CN(C)C(=O)c2ccc(NC(=O)c3nc4ccccc4s3)cc2OC[C@@H](C)NC[C@H]1C	none (no result: miR122 inh, S100A4 inh HTS)
COc1cccc(NC(=O)C2C3C=CC4(O3)C2C(=O)N(CCCN2CCCCC2)C4C(=O)NC2CCCCC2)c1 (centres undefined)	E-sel inducer 29.1
C[C@H](CO)N1C[C@H](C)[C@H](CN(C)C(=O)Nc2ccc(C(F)(F)F)cc2)OCCCC[C@H](C)Oc2ccc(NS(=O)(=O)c3ccc(Cl)cc3)cc2C1=O	SIRT5 block 40
COCC(=O)N1[C@H](CO)[C@H](c2ccccc2)C12CN(C(=O)Nc1ccccc1F)C2	none (no result: miR122 inh)
Cc1cc(S(=O)(=O)Nc2ccc3cn[nH]c3c2)c(C)cc1Cl	miR122 inh 143.5
CC(C)NC(=O)Nc1ccc2c(c1)C(=O)N([C@H](C)CO)C[C@@H](C)[C@H](CN(C)Cc1ccncc1)OCCCC[C@H](C)O2	none (no result: SIRT5 block, FGF22 binding, S100A4 inh HTS)
Cc1cccc(C)c1OCC(=O)Nc1nnc(C2CCCO2)s1 (centres undefined)	none (no result: SIRT5 block, FGF22 binding, S100A4 inh HTS, E-sel inducer)
COc1ccccc1P(=O)(Cc1ccccc1[N+](=O)[O-])c1ccccc1 (centres undefined)	E-sel inducer 59 (no result: miR122 inh)
Nc1ccc2nc(-c3ccccc3)[nH]c2c1	none (no result: SIRT5 block, FGF22 binding, S100A4 inh HTS, E-sel inducer)
O=[N+]([O-])c1cccc(/C=N/Nc2ccccn2)c1	none (no result: miR122 inh)
CCN(C[C@H]1N[C@@](C)(C(=O)OC)[C@H]2C(=O)N(C)C(=O)[C@@H]12)C(C)=O	FGF22 binding 43 (no result: SIRT5 block, miR122 inh)
CC(C)CC#Cc1ccc2c(c1)O[C@H](CN(C)C(=O)c1ccccc1)[C@H](C)CN([C@H](C)CO)S2(=O)=O	SIRT5 block 15
CC(C)c1ccc(Nc2nc(N3CCOCC3)nc(N3CCOCC3)n2)cc1	FGF22 binding 1.6 (no result: SIRT5 block)
CCOc1ccc(NC(=O)CSc2ccc3nnc(-c4ccccn4)n3n2)cc1	SIRT5 block 17.9 (no result: miR122 inh)
Cc1cccc(NS(=O)(=O)c2cc3c4c(c2)C(C)C(=O)N4CCC3)c1 (centres undefined)	miR122 inh 110 (no result: E-sel inducer)
C/C(N)=C(/C#N)C(=O)CSc1nnc(C)n1-c1ccccc1	FGF22 binding 43 (no result: miR122 inh)
O=C(C[C@@H]1C[C@@H]2c3cc(NC(=O)C4CCOCC4)ccc3O[C@@H]2[C@H](CO)O1)NCc1ccccc1F	none
C[C@@H]1CN([C@@H](C)CO)S(=O)(=O)c2ccc(C#CC3CC3)cc2O[C@@H]1CN(C)C(=O)c1cccc(F)c1	SIRT5 block 23
Cc1cc(C(=O)Nc2cccc3c2O[C@H](CN(C)Cc2ccc(Oc4ccccc4)cc2)[C@H](C)CN([C@@H](C)CO)C3=O)n(C)n1	none (no result: FGF22 binding)
C[C@@H]1CN([C@H](C)CO)C(=O)Cc2cc(NC(=O)Nc3ccc(F)cc3)ccc2O[C@H]1CN(C)C(=O)Nc1ccc2c(c1)OCO2	none
CCOCCCNC(=O)Cc1ccc(F)cc1	none (no result: miR122 inh, E-sel inducer)
CC(C)CC#Cc1ccc2c(c1)O[C@@H](CN(C)C(=O)c1cccc(F)c1)[C@H](C)CN([C@H](C)CO)S2(=O)=O	SIRT5 block 16
COC(=O)c1ccc2nc(-c3ccc(C)cc3)c(Cc3ccc(C)cc3)n2c1	none (no result: miR122 inh)
COc1ccc2c3c([nH]c2c1)[C@H](CO)N(C(=O)c1ccc(F)cc1)CC31CCN(C(=O)CC2CC2)CC1	none (no result: SIRT5 block, miR122 inh, S100A4 inh HTS)
O=C(c1cccnc1)N1CC[C@@H]2[C@H](CO)Nc3ccc(C4=CCCCC4)cc3[C@@H]21	none (no result: miR122 inh, FGF22 binding)
CC(C)CSc1nc2ccccc2n1CC(=O)O	FGF22 binding 43.4 (no result: E-sel inducer)
CN1C(=O)c2cc(NC(=O)Cc3ccccc3)ccc2OC[C@@H]2O[C@H](CC(=O)NCC3CC3)CC[C@@H]21	miR122 inh 233.3[16.7 µM]
O=C(C[C@@H]1CC[C@H](NC(=O)Nc2ccc(F)cc2)[C@@H](CO)O1)NCc1ccccn1	none (no result: miR122 inh)
COc1cccc(CN2CCC(C(=O)N3CCN(Cc4ccc5c(c4)OCO5)CC3)CC2)c1	SIRT5 block 17 (no result: miR122 inh)
O=C(N/N=C\c1ccccc1OCc1ccccc1)c1ccco1	FGF22 binding 43.1 (no result: miR122 inh, E-sel inducer)
Cn1c(=O)c2c(nc(OCCc3ccccc3)n2C)n(C)c1=O	SIRT5 block 25.8 (no result: miR122 inh)
Nn1c(C2CCC2)nc2cc(Cl)ccc2c1=O	SIRT5 block 18 (no result: E-sel inducer)
Cc1ccccc1-n1c(SCC(=O)N2CCC(C(=O)O)CC2)nnc1-c1ccncc1	none
CCNc1ccc(S(=O)(=O)NCCN(C)C)cc1[N+](=O)[O-]	none
Cc1ccc(S(=O)(=O)N(C)C[C@@H]2OCCCC[C@@H](C)Oc3ccc(NS(=O)(=O)c4ccc(F)cc4)cc3C(=O)N([C@H](C)CO)C[C@@H]2C)cc1	none
C[C@@H]1CCCCO[C@@H](CN(C)Cc2ccncc2)[C@H](C)CN([C@@H](C)CO)C(=O)c2cc(NC(=O)CCCCCC(=O)Nc3ccccc3N)ccc2O1	none (no result: miR122 inh)
CCc1nnc(NC(=O)CSc2nc3[nH]ncc3c(=O)[nH]2)s1	FGF22 binding 43.8 (no result: E-sel inducer)
O=C(Nc1ccc(S(=O)(=O)NC2CCCCC2)cc1)c1ccc(Br)o1	miR122 inh 128 (no result: E-sel inducer)
CC(C)CC#Cc1ccc2c(c1)O[C@@H](CN(C)C(=O)c1ccccc1)[C@H](C)CN([C@H](C)CO)S2(=O)=O	none
COc1ccc2c3c([nH]c2c1)[C@H](CO)N(C(=O)C1CC1)CC31CCN(C)CC1	none (no result: miR122 inh)
